Here are results for 19 compounds from ChEMBL document CHEMBL1140013, “The 1,4-naphthoquinone scaffold in the design of cysteine protease inhibitors” (Bioorg Med Chem, 2007).

Activity calls are given as the source filed them. The rule behind the calls is not given here.

Test [1] concerns the target Pancreatic elastase (Sus scrofa) (UniProt P08419+P00772). The test is described as follows: Inhibition of pig pancreatic elastase. It counts as protein assay. In short, it runs like this: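 Porcine pancreatic elastase (50 µM stock) was incubated with inhibitor (DMSO stock) in 0.1 M Hepes pH 7.2 for up to 2 h. Timed aliquots were assayed on Suc-Ala-Ala-Ala-4-nitroanilide, following absorbance at 390 nm for 50 s.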

Test [2] concerns the target T1, Papain (Carica papaya) (UniProt P00784).
T1 sequence (whole entry): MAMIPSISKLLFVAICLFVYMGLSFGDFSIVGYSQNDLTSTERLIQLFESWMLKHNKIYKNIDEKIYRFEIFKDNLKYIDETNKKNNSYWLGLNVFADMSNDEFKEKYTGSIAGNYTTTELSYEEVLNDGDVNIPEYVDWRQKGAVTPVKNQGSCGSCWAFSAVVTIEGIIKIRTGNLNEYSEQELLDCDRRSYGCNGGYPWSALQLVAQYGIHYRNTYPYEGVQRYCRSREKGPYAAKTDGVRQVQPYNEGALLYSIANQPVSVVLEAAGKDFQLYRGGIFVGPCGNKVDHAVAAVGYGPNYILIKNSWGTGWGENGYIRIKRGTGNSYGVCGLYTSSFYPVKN
As to the kind of experiment: Inhibition of papain at 1.3 mM after 20 mins. The method in brief:
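Papain was pre-incubated with inhibitor at 1.3 mM for 20 min. Residual activity on BAPA was read at 410 nm and reported as % inhibition.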

In a further test the target is Cathepsin B (Bos taurus) (UniProt P07688). The test is described as follows: Inhibition of bovine spleen cathepsin B. In short, it runs like this:
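Cathepsin B (10 U/mL) was activated 15 min at 25 °C in 20 mM sodium acetate pH 5.0 with 1.0 mM EDTA and 30 mM DTT. It was then pre-incubated with inhibitor (DMSO stock) in acetate/EDTA buffer (Kitz–Wilson method). Aliquots were assayed on Z-S-Lys-ONp with 2.0 mM DTT, following p-nitrophenol at 326 nm for 3 min at 25 °C. k_obs came from ln(v/v0) versus time, using 4–6 inhibitor concentrations.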

Test [3] deals with T1, Papain (Carica papaya). As to the kind of experiment: Inhibition of papain at 65 uM after 30 mins. In short, it runs like this:
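Papain activated 30 min at 25 °C in 50 mM potassium phosphate pH 7.0 with 2.5 mM EDTA and 2.0 mM DTT. Inhibitor in DMSO added to the enzyme in EDTA-only buffer, with control incubations run in parallel. Aliquots went into BAPA substrate in buffer with EDTA and DTT. p-Nitroaniline release read at 410 nm for 4 min at 25 °C.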

Turning to `CCOC(=O)[C@H](Cc1ccccc1)NC1=CC(=O)c2ccccc2C1=O`, in test [1], the outcome was inactive. Consider `CCOC(=O)CNC1=C(Cl)C(=O)c2ccccc2C1=O`, for which, in test [1], the outcome was inactive. For the compound `CCOC(=O)[C@H](Cc1ccccc1)NC1=C(Br)C(=O)c2ccccc2C1=O`, in test [1], the result was inactive. For `CC(=O)Oc1cccc2c1C(=O)C=CC2=O`, the outcome in test [1] was inactive. One may read the inhibition as the share of the control response that was lost under treatment. A low value points to a response near the control. Regarding `O=C1C=C(O)C(=O)c2ccccc21`, on Papain (Carica papaya) [2], the inhibition was 82%. Also, the outcome in test [1] was inactive.

As for `CC1=CC(=O)c2ccccc2C1=O`, in test [1], the result was inactive. Compound `CCOC(=O)CNC1=CC(=O)c2ccccc2C1=O` came in with a Kinact on Cathepsin B (Bos taurus) of 14 µM. Besides, in test [1], the result was inactive. Consider `CC1=CC(=O)c2c(C)ccc(C)c2C1=O`, for which, in test [1], the result was inactive.

In the case of `CNC1=C(Br)C(=O)c2ccccc2C1=O`, the result in test [1] was inactive.

With `O=C1C=C(Br)C(=O)c2ccccc21`, the outcome in test [1] was inactive. Turning to `CC(C)CCNC(=O)[C@H](CC(C)C)NC1=CC(=O)c2ccccc2C1=O`, the result in test [1] was inactive. For `CCOC1=CC(=O)c2ccccc2C1=O`, the Kinact on Cathepsin B (Bos taurus) amounted to 797 µM. In test [1], the outcome was inactive.

For the compound `O=C1C(Cl)=C(Cl)C(=O)c2ccccc21`, the result in test [1] was inactive. As to `CCOC(=O)[C@H](Cc1ccccc1)NC1=C(Cl)C(=O)c2ccccc2C1=O`, in test [1], the result was inactive.

On to `O=C1C=CC(=O)c2c(O)cccc21`, for which, on Papain (Carica papaya) [3], the inhibition was found to be 60.4%. Further, the result in test [1] was inactive. The corresponding values for `O=C1C=CC(=O)c2ccccc21` are 49.5% and “inactive”.

As to `CNC1=CC(=O)c2ccccc2C1=O`, in test [1], the result was inactive.

With `O=C1C(Cl)=C(N2CCOCC2)C(=O)c2ccccc21`, the result in test [1] was inactive.

On Cathepsin B (Bos taurus), `CCOC(=O)CNC1=C(Br)C(=O)c2ccccc2C1=O` came in with a Kinact of 55.9 µM. The result in test [1] was inactive.
